Laboratory results: ChEMBL document CHEMBL1933026, “Synthesis and biological evaluation of molecular probes based on the 9-methylstreptimidone derivative DTCM-glutarimide” (Bioorg Med Chem Lett, 2012)
Values after ≈ are worked out from the molar mass of the structure shown. Active and inactive are the calls of the source. No cut-off for these calls is given here.

Experiments:
[1] = test system: RAW264.7; assay: Antiinflammatory activity in mouse RAW264.7 cells assessed as inhibition of LPS-induced NO production treated for 2 hrs before LPS challenge measured after 20 hrs by Griess method; assay type: functional, cell-based
Outline: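 RAW264.7 macrophages grown in DMEM with 10% FBS, seeded at 1 × 10⁵ cells/ml and used next day. Pretreated with compound 2 h, then stimulated with LPS […] for 20 h. Nitrite in the medium read with Griess reagent.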

[2] = (§1) Cytotoxicity against LPS-induced mouse RAW264.7 cells treated 2 hrs before LPS challenge measured after 20 hrs by MTT assay; assay type: cell-based; settings: mouse, LPS-induced RAW264.7 cells; read-out: ED50
Outline: (§2)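 RAW264.7 cells seeded at 1 × 10⁵ cells/ml and treated the next day with compound for 2 h, followed by LPS for 20 h. MTT solution then added and cells held 4 h at 37 °C in 5% CO₂. Viability read as absorbance at 570 nm.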

[3] = test system: RAW264.7; assay: as §1; assay type: cell-based; settings: Mus musculus, RAW264.7; outline: as §2
[4] = test system: RAW264.7; assay: Antiinflammatory activity in mouse RAW264.7 cells assessed as inhibition of LPS-induced iNOS expression at 1 to 10 ug/ml treated 2 hrs before LPS challenge measured after 24 hrs by Western blotting; assay type: functional, cell-based
Outline: (§3)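 RAW264.7 cells in DMEM with 10% FBS. Incubated with or without compound for 2 h, then stimulated with LPS 1 µg/ml for 24 h. Total cell lysates analysed for iNOS protein by Western blotting.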

[5] = test system: RAW264.7; assay: Inhibition of LPS-induced NF-kappaB activation in mouse RAW264.7 cells at 10 ug/ml treated 2 hrs before LPS challenge measured after 30 mins by electrophoretic mobility shift assay; assay type: cell-based
Outline: (§4)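 RAW264.7 cells pretreated 2 h, then stimulated with LPS for 30 min. Nuclear extracts prepared by the Andrews–Faller method. 5 µg protein incubated 20 min at RT with poly(dI-dC) and a ³²P-labelled NF-κB oligonucleotide in Tris-HCl pH 7.0 buffer with NaCl, EDTA, DTT, glycerol and NP-40. Complexes resolved on a 4% native polyacrylamide gel in TBE.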

[6] = test system: RAW264.7; assay: Inhibition of LPS-induced NF-kappaB activation in mouse RAW264.7 cells at 3 ug/ml treated 2 hrs before LPS challenge measured after 30 mins by electrophoretic mobility shift assay; assay type: cell-based; outline: as §4
[7] = test system: RAW264.7; assay: Antiinflammatory activity in mouse RAW264.7 cells assessed as inhibition of LPS-induced iNOS expression at 0.3 to 3 ug/ml treated 2 hrs before LPS challenge measured after 24 hrs by Western blotting; assay type: functional, cell-based; outline: as §3

Compound	IC50 [1]	CC50 at 20 h [2]	IC50 [3]	inhibition [4]	inhibition [5]	inhibition [6]	inhibition [7]
[N-]=[N+]=Nc1ccc(C(=O)NCCCCCCCCCCCCSC(=O)CC2CC(=O)NC(=O)C2)cc1	4.5 µg/mL (≈ 8.73 µM)	> 30 µg/mL	> 30 µg/mL	Active	inactive	inactive	
CCCCCCCCCCCCSC(=O)CC1CC(=O)NC(=O)C1					inactive	inactive	Active

Second part, led by results:

IC50 [1]	Compound	CC50 at 20 h [2]	IC50 [3]	inhibition [4]	inhibition [5]	inhibition [6]	inhibition [7]
5 µg/mL (≈ 8.38 µM)	O=C(CCCC[C@@H]1SC[C@@H]2NC(=O)N[C@@H]21)NCCCCCCCCCCCCSC(=O)CC1CC(=O)NC(=O)C1	> 30 µg/mL	> 30 µg/mL	Active	inactive	inactive	
> 30 µg/mL	O=C(CCCC[C@@H]1SC[C@@H]2NC(=O)N[C@@H]21)NCCCCCCCCCCCCNC(=O)CC1CC(=O)NC(=O)C1	> 30 µg/mL					
> 30 µg/mL	O=C(CCCC[C@@H]1SC[C@@H]2NC(=O)N[C@@H]21)NCCSC(=O)CC1CC(=O)NC(=O)C1	> 30 µg/mL					
